Data set [1] has as its system PC-3. Nature of the data set: Antiproliferative activity against human PC-3 cells assessed as reduction in cell viability incubated for 72 hrs in presence of 10% FBS by MTT assay. It is filed as functional, cell-based. As to conditions: PC-3, 72 h. Summed up:
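Cells left to adhere 24 h, then exposed to CBD (0–100 μM) for 72 h in medium with 10% FBS. MTT incubation 3 h at 37 °C, DMSO solubilisation, A570. Viability relative to vehicle; IC50 from nonlinear regression; at least three independent experiments.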
On the technique in general: Formazan colour is commonly taken as a measure of viable cells.

For data set [2], the system named is PC-3. Nature of the data set: Antiproliferative activity against human PC-3 cells assessed as reduction in cell confluency at 10 uM measured after 72 hrs by Hoechst 33342 staining based high content imaging fluorescence microscopic analysis. It is filed as functional. Summed up:
(§1)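 DU145 or PC-3 cells seeded at 2 × 10^3 per well and given CBD at 1, 5 or 10 μM with serum for 72 h; staurosporine as positive control. Stained 30 min with Hoechst 33342 (1:5000), YO-PRO-1 (1:1000) and PI (1:1000). High-content imaging with a 63× water objective. Hoechst gave confluency, nucleus area and circularity; YO-PRO/PI gave healthy, early and late apoptotic fractions.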

Data set [3] deals with DU-145. Nature of the data set: Induction of cell death in human DU-145 cells assessed as reduction in cell nucleus area at 1 to 10 uM measured after 72 hrs by Hoechst 33342 staining based high content imaging fluorescence microscopic analysis. It is filed as functional. As to conditions: dose 1-10 µM. Summed up: as §1
Data set [4] has as its system PC-3. In words: Induction of cell death in human PC-3 cells assessed as reduction in cell nucleus area at 1 to 10 uM measured after 72 hrs by Hoechst 33342 staining based high content imaging fluorescence microscopic analysis. The settings on record: dose 1-10 µM. It counts as functional. Summed up: as §1
In data set [5] the test system is DU-145. Nature of the data set: Induction of apoptosis in human DU-145 cells assessed as late apoptotic cells at 1 to 10 uM incubated for 72 hrs by YO-PRO and propidium iodide staining based high content imaging fluorescence microscopic analysis. The settings on record: dose 1-10 µM. It is filed as functional, cell-based. Summed up: as §1
In data set [6] the test system is PC-3. In words: Induction of apoptosis in human PC-3 cells assessed as early apoptotic cells at 1 to 10 uM incubated for 72 hrs by YO-PRO and propidium iodide staining based high content imaging fluorescence microscopic analysis. It is filed as functional, cell-based. As to conditions: dose 1-10 µM. Summed up:
as §1

In data set [7] the test system is PC-3. In words: Induction of apoptosis in human PC-3 cells at IC50 concentration incubated for 48 hrs by YO-PRO and PI staining based flow cytometry analysis. It counts as functional, cell-based. Summed up:
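After 48 h CBD, DU145 (4 × 10^4 per well) or PC-3 (3 × 10^4 per well) supernatant and trypsinised cells pooled. Stained in ice-cold PBS with YO-PRO (1:1000) and propidium iodide (1:1000). Flow cytometry gated live, early apoptotic and late apoptotic cells and DNA fragmentation.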

For data set [8], the system named is DU-145. Nature of the data set: Antiproliferative activity against human DU-145 cells assessed as reduction in cell viability incubated for 72 hrs in presence of capsazepine by MTT assay. It is filed as functional, cell-based. Summed up: (§2)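 DU145 or PC-3 cells pretreated 1 h with SR141716 (CB1 antagonist), SR144528 (CB2 antagonist), capsazepine (TRPV1 antagonist) or LPI (GPR55 agonist), then given CBD for 72 h. MTT read-out as % of vehicle. Compared with CBD alone by t-test; at least three independent experiments.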

The subject of data set [9] is PC-3. Nature of the data set: Antiproliferative activity against human PC-3 cells assessed as reduction in cell viability incubated for 72 hrs in presence of SR141716 by MTT assay. It is filed as functional, cell-based. Summed up: as §2
For data set [10], the system named is PC-3. In words: Antiproliferative activity against human PC-3 cells assessed as reduction in cell viability incubated for 72 hrs in presence of capsazepine by MTT assay. It is filed as functional, cell-based. Summed up:
as §2

The target in data set [11] is Serine/threonine-protein kinase AKT (Homo sapiens) (UniProt P31751+Q9Y243+P31749). In words: Inhibition of AKT phosphorylation in human DU-145 cells at IC50 concentration incubated for 48 hrs by Western blot analysis relative to control. It is filed as cell-based. Summed up: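 Cells seeded at 5 × 10^4 per well and treated 48 h with an IC50 dose of CBD in DU145 or PC-3. Lysed in ice-cold RIPA with protease/phosphatase inhibitor. 40 μg protein per lane on SDS-PAGE, then PVDF. Probed overnight at 4 °C for phospho-AKT and total AKT, HRP detection. Densitometry normalised to loading control, then to vehicle. Mean ± SD, ≥3 experiments, t-test.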
Background: Immunoblotting shows a protein as a band on a membrane.

The next data set relates to PWR-1E. Nature of the data set: Induction of apoptosis in human PWR-1E cells assessed as reduction in fraction of healthy cells at 1 to 10 uM incubated for 72 hrs by YO-PRO and propidium iodide staining based high content imaging fluorescence microscopic analysis. It counts as toxicity, cell-based. The settings on record: dose 1-10 µM. Summed up: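 PWR-1E cells seeded at 2 × 10^3 per well and given CBD at 1, 2 or 10 μM without serum for 72 h. Stained with Hoechst 33342, YO-PRO-1 and PI, then imaged by high-content microscopy. Scored for confluency and for healthy, early and late apoptotic fractions; at least three independent experiments.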

The test system of data set [12] is PC-3. In words: Anti-invasive activity against human PC-3 cells assessed as reduction in MMP-1 protein secretion incubated for 48 hrs by ELISA analysis. It counts as functional, cell-based. On the technique in general: An ELISA detects its analyte on a solid surface through an enzyme-linked reagent.

By IC50 is commonly meant the concentration at which inhibition is half-maximal. Broadly, the inhibition is the change of the read-out against control, counted positive when it falls. Read a high inhibition as a strong effect.

Active and inactive are the calls of the source. The calls are words filed in the database; no cut-off is given here.

Chain of Serine/threonine-protein kinase AKT (Homo sapiens) (P31749 whole entry, looked up): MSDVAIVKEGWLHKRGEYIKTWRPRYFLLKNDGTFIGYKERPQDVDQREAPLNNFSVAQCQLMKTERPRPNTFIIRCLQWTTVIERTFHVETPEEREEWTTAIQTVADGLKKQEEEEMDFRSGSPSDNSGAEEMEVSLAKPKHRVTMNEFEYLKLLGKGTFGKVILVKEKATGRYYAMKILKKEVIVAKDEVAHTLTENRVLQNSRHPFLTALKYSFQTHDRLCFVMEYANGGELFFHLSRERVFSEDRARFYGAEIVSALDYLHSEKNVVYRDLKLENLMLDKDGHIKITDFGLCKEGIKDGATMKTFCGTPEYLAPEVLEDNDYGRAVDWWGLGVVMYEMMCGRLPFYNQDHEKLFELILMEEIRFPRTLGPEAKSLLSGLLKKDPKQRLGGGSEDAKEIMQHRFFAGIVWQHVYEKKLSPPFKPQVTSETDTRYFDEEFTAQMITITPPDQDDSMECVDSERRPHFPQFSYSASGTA
Chain of Serine/threonine-protein kinase AKT (Homo sapiens) (P31751 whole entry, looked up): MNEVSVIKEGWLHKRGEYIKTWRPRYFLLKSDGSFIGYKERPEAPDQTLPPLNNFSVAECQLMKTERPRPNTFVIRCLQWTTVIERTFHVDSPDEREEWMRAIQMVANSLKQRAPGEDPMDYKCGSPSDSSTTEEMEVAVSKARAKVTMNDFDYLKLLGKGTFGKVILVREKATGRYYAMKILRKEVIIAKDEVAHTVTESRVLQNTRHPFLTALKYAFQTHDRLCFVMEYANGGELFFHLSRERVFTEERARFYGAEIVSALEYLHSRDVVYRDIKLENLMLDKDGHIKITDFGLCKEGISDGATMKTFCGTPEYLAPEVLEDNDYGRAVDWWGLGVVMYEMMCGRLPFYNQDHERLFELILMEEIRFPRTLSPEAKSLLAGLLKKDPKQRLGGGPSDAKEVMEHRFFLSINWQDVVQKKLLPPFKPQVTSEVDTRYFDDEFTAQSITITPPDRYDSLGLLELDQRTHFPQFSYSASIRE
Chain of Serine/threonine-protein kinase AKT (Homo sapiens) (Q9Y243 whole entry, looked up): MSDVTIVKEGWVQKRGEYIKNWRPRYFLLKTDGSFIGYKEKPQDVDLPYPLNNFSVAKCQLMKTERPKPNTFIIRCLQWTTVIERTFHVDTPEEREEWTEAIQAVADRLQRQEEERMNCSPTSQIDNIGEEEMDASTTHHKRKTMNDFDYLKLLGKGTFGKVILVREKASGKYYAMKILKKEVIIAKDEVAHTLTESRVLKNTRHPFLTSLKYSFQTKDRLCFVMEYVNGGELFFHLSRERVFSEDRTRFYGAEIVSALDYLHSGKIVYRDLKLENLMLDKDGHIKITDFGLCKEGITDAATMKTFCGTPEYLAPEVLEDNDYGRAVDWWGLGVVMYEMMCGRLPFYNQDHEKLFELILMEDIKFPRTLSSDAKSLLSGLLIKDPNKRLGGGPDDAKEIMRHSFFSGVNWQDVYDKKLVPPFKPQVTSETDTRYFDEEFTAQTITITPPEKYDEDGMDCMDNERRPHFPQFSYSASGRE

Regarding `C=C(C)[C@@H]1CCC(C)=C[C@H]1c1c(O)cc(CCCCC)cc1O` [CANNABIDIOL], the IC50 with PC-3 [1] was 10.5 µM. The outcome in the data set with PC-3 [2], in the data set with DU-145 [8], with PC-3 [9] and in the data set on PC-3 [10] was Active. Also, the outcome in the data set on DU-145 [3], in the data set with PC-3 [4], with DU-145 [5], in the data set with PC-3 [6], in the data set with PC-3 [7] and with PC-3 [12] was inactive. The compound further yielded an inhibition in [11] of 40%. The Activity result in the data set with PWR-1E was “Toxic”.

For the origin of these results see ChEMBL document CHEMBL5370586 (J Nat Prod, 2023).
